Test results taken from ChEMBL document CHEMBL3425497, “Discovery of (R)-1-(3-((2-chloro-4-(((2-hydroxy-2-(8-hydroxy-2-oxo-1,2-dihydroquinolin-5-yl)ethyl)amino)methyl)-5-methoxyphenyl)amino)-3-oxopropyl)piperidin-4-yl [1,1'-biphenyl]-2-ylcarbamate (TD-5959, GSK961081, batefenterol): first-in-class dual pharmacology multivalent muscarinic antagonist and …” (J Med Chem, 2015).

Tests used:
[1] = molecular target: T1, Muscarinic acetylcholine receptor M3 (Homo sapiens, UniProt P20309); test: Displacement of [3H]NMS from human muscarinic M3 receptor expressing CHO-K1 cells incubated for 60 mins or 6 hrs by liquid scintillation counting; type: cell-based
Target sequence in this assay (P20309 whole entry): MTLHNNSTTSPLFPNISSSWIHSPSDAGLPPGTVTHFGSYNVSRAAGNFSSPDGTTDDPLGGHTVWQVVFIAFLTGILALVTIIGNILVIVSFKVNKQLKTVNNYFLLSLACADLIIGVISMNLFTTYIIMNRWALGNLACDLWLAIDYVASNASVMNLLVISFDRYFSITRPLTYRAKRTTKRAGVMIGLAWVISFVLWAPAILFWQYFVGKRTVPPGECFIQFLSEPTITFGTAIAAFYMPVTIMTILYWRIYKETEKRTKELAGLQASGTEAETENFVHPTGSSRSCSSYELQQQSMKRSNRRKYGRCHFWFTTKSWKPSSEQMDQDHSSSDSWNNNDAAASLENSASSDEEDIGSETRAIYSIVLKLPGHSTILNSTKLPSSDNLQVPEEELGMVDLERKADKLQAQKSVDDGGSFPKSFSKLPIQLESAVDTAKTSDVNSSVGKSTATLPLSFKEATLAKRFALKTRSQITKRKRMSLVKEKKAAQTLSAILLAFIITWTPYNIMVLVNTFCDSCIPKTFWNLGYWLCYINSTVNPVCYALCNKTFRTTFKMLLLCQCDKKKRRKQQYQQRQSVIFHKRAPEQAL

[2] = Apparent permeability across apical to basolateral side in human Caco2 cells using [14C]mannitol at 10 to 100 uM after 30 mins by HPLC-UV analysis; type: ADME, cell-based; details: caco-2, 0.5 h
[3] = Half life in human liver microsomes at 3 uM after 30 mins by HPLC-UV analysis; type: ADME
[4] = Clearance in male Sprague-Dawley rat at 0.25 mg/kg, iv; type: ADME, organism-based; parameters: dose 0.25 mg/kg, route intravenous; details: in vivo
[5] = Volume of distribution at steady state in male Sprague-Dawley rat at 0.25 mg/kg, iv; type: ADME, organism-based; parameters: dose 0.25 mg/kg, route intravenous; details: in vivo, read-out: Vdss
[6] = Half life in male Sprague-Dawley rat at 0.25 mg/kg, iv; type: ADME, organism-based; parameters: dose 0.25 mg/kg, route intravenous; details: in vivo
[7] = Oral bioavailability in male Sprague-Dawley rat at 0.25 mg/kg; type: ADME, organism-based; details: in vivo
[8] = molecular target: CYP2C9 (Homo sapiens, UniProt P11712); test: Inhibition of CYP2C9 (unknown origin) at 600 nM; type: ADME
CYP2C9, sequence (P11712 whole entry): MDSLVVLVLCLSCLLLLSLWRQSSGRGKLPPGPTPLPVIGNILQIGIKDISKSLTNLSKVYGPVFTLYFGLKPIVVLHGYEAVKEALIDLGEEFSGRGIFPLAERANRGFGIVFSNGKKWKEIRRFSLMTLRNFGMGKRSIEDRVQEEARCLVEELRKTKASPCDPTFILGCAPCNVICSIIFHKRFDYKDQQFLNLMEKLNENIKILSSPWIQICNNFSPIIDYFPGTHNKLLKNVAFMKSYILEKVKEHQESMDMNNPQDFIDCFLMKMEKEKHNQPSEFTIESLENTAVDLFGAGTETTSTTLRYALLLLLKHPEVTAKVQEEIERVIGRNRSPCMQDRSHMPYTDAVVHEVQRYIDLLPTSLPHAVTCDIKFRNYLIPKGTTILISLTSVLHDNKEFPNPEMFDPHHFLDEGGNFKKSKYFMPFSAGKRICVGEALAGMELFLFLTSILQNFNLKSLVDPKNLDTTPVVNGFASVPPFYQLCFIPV

[9] = molecular target: CYP2C19 (Homo sapiens, UniProt P33261); test: Inhibition of CYP2C19 (unknown origin) at 600 nM; type: ADME
CYP2C19, sequence (P33261 whole entry): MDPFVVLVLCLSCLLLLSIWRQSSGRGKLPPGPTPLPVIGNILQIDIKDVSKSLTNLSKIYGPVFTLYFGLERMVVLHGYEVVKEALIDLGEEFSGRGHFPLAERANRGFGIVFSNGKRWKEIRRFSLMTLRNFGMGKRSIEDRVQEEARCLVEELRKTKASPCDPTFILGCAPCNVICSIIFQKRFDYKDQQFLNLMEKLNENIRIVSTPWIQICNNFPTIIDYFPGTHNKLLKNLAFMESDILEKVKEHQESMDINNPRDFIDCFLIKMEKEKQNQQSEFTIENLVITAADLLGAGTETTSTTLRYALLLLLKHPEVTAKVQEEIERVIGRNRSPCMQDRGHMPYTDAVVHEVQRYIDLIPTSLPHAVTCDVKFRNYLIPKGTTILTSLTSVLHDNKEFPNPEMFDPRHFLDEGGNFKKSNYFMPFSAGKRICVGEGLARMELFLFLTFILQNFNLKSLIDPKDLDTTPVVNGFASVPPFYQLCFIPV

[10] = molecular target: CYP2D6 (Homo sapiens, UniProt P10635); test: Inhibition of CYP2D6 (unknown origin) at 600 nM; type: ADME
CYP2D6, sequence (P10635 whole entry): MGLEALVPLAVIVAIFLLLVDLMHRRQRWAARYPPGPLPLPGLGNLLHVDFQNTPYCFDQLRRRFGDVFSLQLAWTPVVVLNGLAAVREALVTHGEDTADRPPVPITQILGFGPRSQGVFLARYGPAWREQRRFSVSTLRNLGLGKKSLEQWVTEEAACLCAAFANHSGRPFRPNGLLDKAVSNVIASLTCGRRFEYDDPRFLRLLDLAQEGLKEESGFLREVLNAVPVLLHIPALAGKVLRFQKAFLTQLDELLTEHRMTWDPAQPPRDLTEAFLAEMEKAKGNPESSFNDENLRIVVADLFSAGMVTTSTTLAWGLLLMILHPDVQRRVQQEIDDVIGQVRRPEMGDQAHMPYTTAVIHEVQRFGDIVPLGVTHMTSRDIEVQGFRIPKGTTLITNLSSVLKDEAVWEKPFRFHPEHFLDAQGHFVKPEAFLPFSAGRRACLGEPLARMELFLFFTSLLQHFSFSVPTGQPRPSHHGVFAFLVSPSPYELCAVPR

[11] = molecular target: CYP3A4 (Homo sapiens, UniProt P08684); test: Inhibition of CYP3A4 (unknown origin) at 600 nM; type: ADME
CYP3A4, sequence (P08684 whole entry): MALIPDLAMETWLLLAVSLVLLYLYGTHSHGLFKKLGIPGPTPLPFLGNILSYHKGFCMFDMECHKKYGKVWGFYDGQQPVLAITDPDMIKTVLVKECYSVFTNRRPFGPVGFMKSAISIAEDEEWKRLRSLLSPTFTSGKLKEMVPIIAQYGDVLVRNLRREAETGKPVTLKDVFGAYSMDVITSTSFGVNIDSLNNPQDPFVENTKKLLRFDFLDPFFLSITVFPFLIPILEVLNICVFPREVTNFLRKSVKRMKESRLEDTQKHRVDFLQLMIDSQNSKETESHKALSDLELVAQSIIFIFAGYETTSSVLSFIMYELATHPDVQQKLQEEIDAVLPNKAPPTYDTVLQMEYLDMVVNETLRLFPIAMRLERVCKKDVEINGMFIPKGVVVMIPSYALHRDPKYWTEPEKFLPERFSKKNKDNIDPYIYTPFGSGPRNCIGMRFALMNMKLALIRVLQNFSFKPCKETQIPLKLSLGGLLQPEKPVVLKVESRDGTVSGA

[12] = molecular target: T2, CYP1A2 (Homo sapiens, UniProt P05177); test: Inhibition of CYP1A2 (unknown origin) at 600 nM; type: ADME
T2 sequence (P05177 whole entry): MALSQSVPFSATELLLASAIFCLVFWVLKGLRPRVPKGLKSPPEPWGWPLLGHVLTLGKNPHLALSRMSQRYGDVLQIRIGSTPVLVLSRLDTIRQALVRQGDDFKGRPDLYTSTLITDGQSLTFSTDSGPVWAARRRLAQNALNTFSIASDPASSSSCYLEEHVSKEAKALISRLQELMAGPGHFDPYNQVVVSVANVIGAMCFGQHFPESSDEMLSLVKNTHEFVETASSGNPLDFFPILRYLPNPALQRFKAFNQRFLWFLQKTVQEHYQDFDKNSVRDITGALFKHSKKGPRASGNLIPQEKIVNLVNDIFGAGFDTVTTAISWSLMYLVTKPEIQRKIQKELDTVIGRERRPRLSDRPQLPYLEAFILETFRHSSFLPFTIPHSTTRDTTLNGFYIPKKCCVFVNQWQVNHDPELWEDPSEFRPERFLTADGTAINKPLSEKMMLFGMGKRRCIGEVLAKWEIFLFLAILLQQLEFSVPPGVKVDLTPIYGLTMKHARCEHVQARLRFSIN

[13] = molecular target: Voltage-gated inwardly rectifying potassium channel KCNH2 (Homo sapiens, UniProt Q12809); test: Inhibition of human ERG channel up to 150 nM
Voltage-gated inwardly rectifying potassium channel KCNH2, sequence (Q12809 whole entry): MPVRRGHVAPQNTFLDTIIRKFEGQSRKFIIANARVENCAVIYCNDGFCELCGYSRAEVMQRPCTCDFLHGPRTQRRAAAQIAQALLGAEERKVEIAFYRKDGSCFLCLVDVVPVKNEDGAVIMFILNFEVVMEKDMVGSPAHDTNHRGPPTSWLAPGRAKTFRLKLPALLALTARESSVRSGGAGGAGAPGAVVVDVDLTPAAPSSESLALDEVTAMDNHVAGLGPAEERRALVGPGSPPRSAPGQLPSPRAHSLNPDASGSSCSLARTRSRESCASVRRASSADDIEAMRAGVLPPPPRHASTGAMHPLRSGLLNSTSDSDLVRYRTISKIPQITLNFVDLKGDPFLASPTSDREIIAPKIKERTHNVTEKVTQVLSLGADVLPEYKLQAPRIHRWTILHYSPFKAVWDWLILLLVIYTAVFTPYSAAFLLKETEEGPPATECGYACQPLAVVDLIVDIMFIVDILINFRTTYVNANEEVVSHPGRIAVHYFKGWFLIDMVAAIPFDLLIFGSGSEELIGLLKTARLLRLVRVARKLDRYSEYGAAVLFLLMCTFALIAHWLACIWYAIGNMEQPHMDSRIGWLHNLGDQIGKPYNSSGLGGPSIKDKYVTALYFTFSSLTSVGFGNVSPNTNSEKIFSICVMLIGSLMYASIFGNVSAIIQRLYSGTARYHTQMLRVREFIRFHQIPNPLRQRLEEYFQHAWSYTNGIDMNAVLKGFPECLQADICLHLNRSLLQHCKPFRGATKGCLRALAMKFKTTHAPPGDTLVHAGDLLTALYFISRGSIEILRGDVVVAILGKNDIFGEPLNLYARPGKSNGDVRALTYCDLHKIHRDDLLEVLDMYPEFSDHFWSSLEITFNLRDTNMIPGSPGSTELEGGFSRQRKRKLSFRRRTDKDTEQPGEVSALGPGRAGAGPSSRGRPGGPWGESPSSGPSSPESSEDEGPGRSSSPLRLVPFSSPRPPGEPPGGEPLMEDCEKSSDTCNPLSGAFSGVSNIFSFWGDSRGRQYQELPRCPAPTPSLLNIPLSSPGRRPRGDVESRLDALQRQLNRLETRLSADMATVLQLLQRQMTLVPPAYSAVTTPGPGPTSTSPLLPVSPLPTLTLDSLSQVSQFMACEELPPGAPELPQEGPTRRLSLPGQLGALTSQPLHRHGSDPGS

[14] = system: Salmonella typhimurium; test: Genotoxicity in Salmonella typhimurium at 5000 ug/plate by AMES test in presence of metabolic activation; type: toxicity, organism-based; details: salmonella enterica subsp. enterica serovar typhimurium
Procedure, shortened: (§1)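 Exploratory (non-GLP) Ames assay, tested at up to 5000 μg/plate with and without a metabolic activation system.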

[15] = system: Salmonella typhimurium; test: Genotoxicity in Salmonella typhimurium at 5000 ug/plate by AMES test in absence of metabolic activation; type: toxicity, organism-based; details: salmonella enterica subsp. enterica serovar typhimurium; procedure, shortened: as §1
[16] = system: Rattus norvegicus; test: Toxicity in rat assessed as respiratory irritation and systemic exposures up to 333 ug/kg dosed via inhalation during 7-day inhalation study; type: organism-based; details: in vivo, 0.333 mg/kg
[17] = molecular target: T1, Muscarinic acetylcholine receptor M3; test: Binding affinity to human muscarinic M3 receptor assessed as dissociation half life
Procedure, shortened: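 Kinetic radioligand dissociation study at the human M3 receptor, reported as dissociation half-life in minutes.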
Target sequence in this assay (P20309 whole entry, looked up): as the sequence (P20309 whole entry) above

[18] = system: Liver microsome; test: Drug metabolism in human liver microsomes assessed as metabolites; type: ADME
[19] = system: Cavia porcellus; test: Bronchoprotection in male Duncan Hartley guinea pig bronchoconstriction einthoven model assessed as inhibition of methacholine-induced bronchoconstriction at 100 microg/ml, inhalation after 24 hrs by in vivo muscarinic acetylcholine receptor antagonist activity assay; type: functional; parameters: scale not given: the % may be the effect or the level left
Procedure, shortened: (§2)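 Einthoven bronchoprotection in guinea pigs, read as % bronchoprotection 24 h after inhaled dosing. The TFA salt was used in the initial experiments. For one compound, the edisylate salt was compared with the TFA form. Group sizes were n = 3–8.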

[20] = system: Cavia porcellus; test: Bronchoprotection in male Duncan Hartley guinea pig bronchoconstriction einthoven model assessed as inhibition of methacholine-induced bronchoconstriction at 100 microg/ml, inhalation after 24 hrs by in vivo beta2 adrenergic receptor agonist activity assay; type: functional; parameters: scale not given: the % may be the effect or the level left; procedure, shortened: as §2
[21] = system: Cavia porcellus; test: Bronchoprotection in male Duncan Hartley guinea pig bronchoconstriction einthoven model assessed as inhibition of methacholine-induced bronchoconstriction at 100 microg/ml, inhalation after 24 hrs by in vivo muscarinic antagonist and beta2 agonist activity assay; type: functional; parameters: scale not given: the % may be the effect or the level left; procedure, shortened: as §2
[22] = system: Cavia porcellus; test: Bronchoprotection in male Duncan Hartley guinea pig bronchoconstriction einthoven model assessed as inhibition of methacholine-induced bronchoconstriction at 100 microg/ml, inhalation after 1.5 hrs by in vivo muscarinic acetylcholine receptor antagonist activity assay; type: functional; parameters: scale not given: the % may be the effect or the level left
[23] = system: Cavia porcellus; test: Bronchoprotection in male Duncan Hartley guinea pig bronchoconstriction einthoven model assessed as inhibition of methacholine-induced bronchoconstriction at 100 microg/ml, inhalation after 1.5 hrs by in vivo beta2 adrenergic receptor agonist activity assay; type: functional; parameters: scale not given: the % may be the effect or the level left
[24] = system: Cavia porcellus; test: Bronchoprotection in male Duncan Hartley guinea pig bronchoconstriction einthoven model assessed as inhibition of methacholine-induced bronchoconstriction at 100 microg/ml, inhalation after 1.5 hrs by in vivo muscarinic antagonist and beta2 agonist activity assay; type: functional; parameters: scale not given: the % may be the effect or the level left
[25] = species on record: Cavia porcellus; test: Antisialagogue activity in guinea pig assessed as inhibition of pilocarpine-induced sialagogue response at 100 ug/ml, inhalation after 1.5 hrs; type: functional
Procedure, shortened: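 Guinea pigs were pretreated with test compound by inhalation. At 1.5 h post-dose they were challenged with pilocarpine. The sialagogue (salivation) response was recorded as % inhibition.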

[26] = species on record: Cavia porcellus; test: Antagonist activity at muscarinic M3 receptor in guinea pig isolated trachea assessed as smooth muscle relaxation
[27] = species on record: Cavia porcellus; test: Agonist activity at beta2 adrenergic receptor in guinea pig isolated trachea assessed as smooth muscle relaxation
[28] = species on record: Cavia porcellus; test: Combined muscarinic antagonist and beta2 agonist activity in guinea pig isolated trachea assessed as smooth muscle relaxation

Ki [1]: 2 nM | Papp [2]: < 0.4 ×10⁻⁶ cm/s | half-life at 3 µM [3]: 11.3 min | clearance [4]: 75.3 mL/min/kg | Vd [5]: 0.32 L/kg | half-life [6]: 10.8 min | bioavailability [7]: < 0.45% | inhibition at 0.6 µM [8]: < 20% | inhibition at 0.6 µM [9]: < 20% | inhibition at 0.6 µM [10]: < 20% | inhibition at 0.6 µM [11]: < 20% | inhibition at 0.6 µM [12]: 25% | T1/2 [17]: 3 min | Drug metabolism [18]: metabolite_notdetected | EC50 [26]: 50 nM | EC50 [27]: 25 nM | EC50 [28]: 10 nM
SMILES: COc1cc(NC(=O)CCN2CCC(OC(=O)Nc3ccccc3-c3ccccc3)CC2)c(Cl)cc1CNC[C@H](O)c1ccc(O)c2[nH]c(=O)ccc12 [BATEFENTEROL]
inhibition (INH) [13]: Not Active | Activity [14]: Non-toxic | Activity [15]: Non-toxic | Activity [16]: Non-toxic | Activity [19]: 48% | Activity [20]: 47% | Activity [21]: 77% | Activity [22]: 75% | Activity [23]: 73% | Activity [24]: 92% | inhibition (INH) [25]: 4%
